Reference: ChEMBL document CHEMBL5055621, “Synthesis and Characterization of the Novel Rodent-Active and CNS-Penetrant P2X7 Receptor Antagonist Lu AF27139” (J Med Chem, 2021)

Assays:
[1] = Free plasma concentration in rat at 30 mg/kg, po after 2 hrs by ex vivo equilibrium dialysis; assay type: ADME, organism-based
Outline: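 Male Sprague–Dawley rats were dosed orally at 1–100 mg/kg, and total plasma concentration was measured at 1 and 2 h. This was multiplied by fraction unbound from ex vivo equilibrium dialysis; mean ± SEM, n = 3 animals.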

[2] = target: T1, P2X purinoceptor 7 (Rattus norvegicus, UniProt Q64663); experiment: Displacement of [3H]-A-804598 from rat P2X7 receptor expressed in HEK293 cell membrane by in vitro binding assay; assay type: cell membranes
T1 sequence (Q64663 whole entry): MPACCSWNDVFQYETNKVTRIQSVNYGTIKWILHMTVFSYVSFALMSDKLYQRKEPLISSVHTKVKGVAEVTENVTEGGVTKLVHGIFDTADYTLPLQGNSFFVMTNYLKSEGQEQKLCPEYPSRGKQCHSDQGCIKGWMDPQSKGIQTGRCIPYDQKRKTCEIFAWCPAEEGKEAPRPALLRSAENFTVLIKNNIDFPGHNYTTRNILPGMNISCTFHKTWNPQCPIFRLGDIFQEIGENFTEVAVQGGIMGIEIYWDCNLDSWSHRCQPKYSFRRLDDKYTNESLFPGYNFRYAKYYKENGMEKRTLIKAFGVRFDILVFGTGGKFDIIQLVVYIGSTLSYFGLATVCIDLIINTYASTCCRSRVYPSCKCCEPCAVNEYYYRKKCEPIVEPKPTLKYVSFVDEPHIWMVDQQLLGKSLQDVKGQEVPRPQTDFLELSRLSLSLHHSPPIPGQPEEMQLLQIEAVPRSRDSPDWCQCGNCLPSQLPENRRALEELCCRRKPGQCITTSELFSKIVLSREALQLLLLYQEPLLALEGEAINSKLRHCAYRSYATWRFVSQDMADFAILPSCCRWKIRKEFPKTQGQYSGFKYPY

[3] = Apparent permeability across apical to basolateral side in MDCK-MDR1 cells by LC-MS/MS analysis; details: dog
[4] = AUC (0 to 8 hrs) in female mouse at 100 mg/kg, po after 14 days; details: in vivo
[5] = target: T2, P2X purinoceptor 7 (Mus musculus, UniProt Q9Z1M0); experiment: Displacement of [3H]-A-804598 from mouse P2X7 receptor expressed in HEK293 cell membrane by in vitro binding assay; assay type: cell membranes
T2 sequence (Q9Z1M0 whole entry): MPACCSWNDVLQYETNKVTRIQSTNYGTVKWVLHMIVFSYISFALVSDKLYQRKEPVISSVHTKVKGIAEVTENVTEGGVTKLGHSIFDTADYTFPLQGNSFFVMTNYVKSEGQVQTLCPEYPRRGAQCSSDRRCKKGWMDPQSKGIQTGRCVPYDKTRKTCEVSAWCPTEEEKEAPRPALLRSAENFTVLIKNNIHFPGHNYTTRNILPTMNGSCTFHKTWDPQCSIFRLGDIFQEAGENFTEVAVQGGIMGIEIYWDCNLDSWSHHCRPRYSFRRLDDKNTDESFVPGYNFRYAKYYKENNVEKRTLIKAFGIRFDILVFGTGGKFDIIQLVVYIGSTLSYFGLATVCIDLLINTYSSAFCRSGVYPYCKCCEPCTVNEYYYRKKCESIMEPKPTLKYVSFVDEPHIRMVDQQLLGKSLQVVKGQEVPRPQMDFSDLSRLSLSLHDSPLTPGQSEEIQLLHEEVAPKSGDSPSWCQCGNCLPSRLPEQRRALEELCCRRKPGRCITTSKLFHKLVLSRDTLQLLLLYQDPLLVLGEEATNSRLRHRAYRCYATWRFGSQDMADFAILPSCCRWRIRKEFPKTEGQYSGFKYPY

[6] = target: T3, Cytochrome P450 3A4 (Homo sapiens, UniProt P08684); experiment: Inhibition of CYP3A4 (unknown origin) upto 25 uM; assay type: ADME
T3 sequence (P08684 whole entry): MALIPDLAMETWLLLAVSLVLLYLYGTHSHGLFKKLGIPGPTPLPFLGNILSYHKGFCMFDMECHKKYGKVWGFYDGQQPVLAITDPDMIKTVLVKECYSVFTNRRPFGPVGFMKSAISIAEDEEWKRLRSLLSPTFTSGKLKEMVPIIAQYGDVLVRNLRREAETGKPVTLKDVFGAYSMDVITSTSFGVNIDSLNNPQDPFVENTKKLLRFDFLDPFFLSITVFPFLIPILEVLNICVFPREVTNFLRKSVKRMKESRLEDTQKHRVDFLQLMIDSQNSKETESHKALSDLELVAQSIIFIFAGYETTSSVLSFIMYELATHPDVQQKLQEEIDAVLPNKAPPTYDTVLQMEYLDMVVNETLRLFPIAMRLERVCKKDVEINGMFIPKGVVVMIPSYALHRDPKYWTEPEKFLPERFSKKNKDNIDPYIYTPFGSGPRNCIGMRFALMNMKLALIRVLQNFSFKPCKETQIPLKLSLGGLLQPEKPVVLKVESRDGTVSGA

[7] = target: T4, Cytochrome P450 2B6 (Homo sapiens, UniProt P20813); experiment: Inhibition of CYP2B6 (unknown origin) upto 25 uM; assay type: ADME
T4 sequence (P20813 whole entry): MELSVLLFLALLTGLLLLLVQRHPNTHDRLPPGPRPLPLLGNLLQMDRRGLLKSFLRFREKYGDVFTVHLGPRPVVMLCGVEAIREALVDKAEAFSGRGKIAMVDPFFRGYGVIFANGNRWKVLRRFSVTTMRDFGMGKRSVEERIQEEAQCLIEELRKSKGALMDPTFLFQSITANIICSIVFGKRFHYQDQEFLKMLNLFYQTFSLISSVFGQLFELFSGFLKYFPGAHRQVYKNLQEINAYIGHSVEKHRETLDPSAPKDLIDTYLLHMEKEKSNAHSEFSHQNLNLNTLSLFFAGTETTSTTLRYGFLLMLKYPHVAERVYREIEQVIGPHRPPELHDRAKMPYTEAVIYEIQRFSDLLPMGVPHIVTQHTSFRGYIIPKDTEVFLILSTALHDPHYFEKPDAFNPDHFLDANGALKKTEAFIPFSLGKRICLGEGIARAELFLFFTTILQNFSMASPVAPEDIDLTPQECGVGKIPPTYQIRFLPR

[8] = target: T3, Cytochrome P450 3A4; experiment: Time dependent inhibition of CYP3A4 (unknown origin) upto 25 uM; assay type: ADME
[9] = Tmax in rat at 2 mg/kg, po; assay type: ADME, organism-based; details: in vivo
Outline: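 Rats received 1 mg/kg iv or 2 mg/kg po. The plasma concentration–time profile was analysed by a noncompartmental model to give half-life, Cmax, Tmax and absolute oral bioavailability.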

[10] = Efflux ratio of permeability across basolateral to apical side over apical to basolateral side in MDCK2-MDR1 cells; assay type: ADME, cell-based, Canis lupus familiaris; details: dog, MDCK-MDR1
Outline: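 MDR1-MDCK monolayers; permeability measured in both A-to-B and B-to-A directions, in triplicate. Efflux ratio taken as B:A over A:B permeation.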

[11] = Cmax in female mouse at 100 mg/kg, po administered as single dose; details: in vivo
[12] = AUC (0 to 8 hrs) in female mouse at 100 mg/kg, po administered as single dose; details: in vivo
[13] = target: Sodium channel protein type 5 subunit alpha (Homo sapiens, UniProt Q14524); experiment: Inhibition of human Nav1.5 at 10 uM
Sodium channel protein type 5 subunit alpha, sequence (Q14524 whole entry): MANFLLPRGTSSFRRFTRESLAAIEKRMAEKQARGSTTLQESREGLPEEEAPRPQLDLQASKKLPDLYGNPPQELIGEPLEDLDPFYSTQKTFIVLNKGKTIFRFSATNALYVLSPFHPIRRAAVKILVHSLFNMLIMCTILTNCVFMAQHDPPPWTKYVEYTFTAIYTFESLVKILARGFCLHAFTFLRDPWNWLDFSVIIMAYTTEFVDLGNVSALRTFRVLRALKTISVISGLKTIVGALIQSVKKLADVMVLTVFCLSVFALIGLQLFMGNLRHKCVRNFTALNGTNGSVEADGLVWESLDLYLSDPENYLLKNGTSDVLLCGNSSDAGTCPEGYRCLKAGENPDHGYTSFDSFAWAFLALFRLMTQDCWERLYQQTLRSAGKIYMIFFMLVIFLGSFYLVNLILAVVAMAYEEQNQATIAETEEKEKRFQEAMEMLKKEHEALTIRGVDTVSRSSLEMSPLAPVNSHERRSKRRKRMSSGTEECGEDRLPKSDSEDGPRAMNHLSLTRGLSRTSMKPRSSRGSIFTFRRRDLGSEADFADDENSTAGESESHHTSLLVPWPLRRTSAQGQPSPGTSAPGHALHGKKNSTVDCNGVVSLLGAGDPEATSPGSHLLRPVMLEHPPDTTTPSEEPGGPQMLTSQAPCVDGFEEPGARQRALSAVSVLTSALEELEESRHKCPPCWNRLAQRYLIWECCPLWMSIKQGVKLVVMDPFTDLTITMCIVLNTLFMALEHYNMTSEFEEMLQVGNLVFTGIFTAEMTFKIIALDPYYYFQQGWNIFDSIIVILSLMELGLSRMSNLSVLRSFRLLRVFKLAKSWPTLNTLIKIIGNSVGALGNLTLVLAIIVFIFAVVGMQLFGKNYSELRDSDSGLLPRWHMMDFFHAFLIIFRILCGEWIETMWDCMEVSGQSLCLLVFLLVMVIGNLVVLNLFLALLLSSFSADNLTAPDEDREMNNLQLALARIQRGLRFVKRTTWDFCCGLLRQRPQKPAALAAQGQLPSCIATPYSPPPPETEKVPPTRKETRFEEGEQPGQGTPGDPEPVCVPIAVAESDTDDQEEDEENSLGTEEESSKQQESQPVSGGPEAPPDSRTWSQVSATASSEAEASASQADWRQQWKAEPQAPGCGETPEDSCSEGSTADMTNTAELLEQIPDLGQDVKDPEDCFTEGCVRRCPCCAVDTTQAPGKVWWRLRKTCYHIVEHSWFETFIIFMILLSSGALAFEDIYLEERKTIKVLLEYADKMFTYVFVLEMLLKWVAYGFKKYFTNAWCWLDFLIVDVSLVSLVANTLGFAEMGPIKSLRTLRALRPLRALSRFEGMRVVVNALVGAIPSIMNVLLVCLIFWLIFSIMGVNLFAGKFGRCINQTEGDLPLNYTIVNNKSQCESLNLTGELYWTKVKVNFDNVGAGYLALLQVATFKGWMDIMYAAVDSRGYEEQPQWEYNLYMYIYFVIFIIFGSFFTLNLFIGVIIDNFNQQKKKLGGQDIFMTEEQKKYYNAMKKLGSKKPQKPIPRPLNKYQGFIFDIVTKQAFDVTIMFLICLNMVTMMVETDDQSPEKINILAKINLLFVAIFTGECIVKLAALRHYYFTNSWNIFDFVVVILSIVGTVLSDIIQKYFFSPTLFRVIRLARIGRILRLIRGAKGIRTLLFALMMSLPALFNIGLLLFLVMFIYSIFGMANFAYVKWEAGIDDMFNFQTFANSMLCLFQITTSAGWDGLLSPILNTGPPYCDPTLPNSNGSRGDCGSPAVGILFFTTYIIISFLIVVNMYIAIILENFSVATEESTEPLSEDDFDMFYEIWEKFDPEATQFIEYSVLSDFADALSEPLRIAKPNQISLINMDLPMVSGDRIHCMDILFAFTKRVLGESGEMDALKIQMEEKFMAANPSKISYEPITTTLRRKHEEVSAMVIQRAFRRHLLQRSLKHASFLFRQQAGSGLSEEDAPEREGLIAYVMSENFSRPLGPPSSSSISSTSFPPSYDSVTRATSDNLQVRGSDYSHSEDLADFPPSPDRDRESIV
Outline: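 Human Nav1.5, Cav1.2 and KCNQ1/minK channels were tested at 10 μM.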

[14] = Inhibition of BzATP-induced current in rat primary microglia cells measured after repeated BzATP treatment at -60 mV at 100 nM by whole cell patch clamp assay relative to control; assay type: functional
Outline: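 Rat primary microglia were whole-cell patch-clamped at −60 mV (external pH 7.4 with 1.8 mM CaCl2; CsCl/EGTA internal pH 7.2). Currents came from 10 s applications of 300 μM BzATP, applied repeatedly. Compound was applied by gravity via capillary for 60 s, and inhibition was taken relative to the control response.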

[15] = AUC (0 to 8 hr) in male rat at 3 mg/kg, po after 7 days; assay type: ADME, organism-based; design: dose 3 mg/kg, time 7 day, route po; details: in vivo
Outline: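 Oral dosing in male Sprague-Dawley rats (150−200 g, 7-day acclimation, standard housing) in a 7-day exploratory toxicology study.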

## O=C(NC[C@H](c1ccc(Cl)cc1)N1CCOCC1)c1sc(-c2ncccn2)nc1C(F)(F)F
[1]
  Cp(f): 0.556 µM
[2]
  Ki: 0.013 µM
[3]
  Papp A:B: 15 ×10⁻⁶ cm/s
[4]
  AUC at 336 h: 131 µM·h
[5]
  Ki: 0.18 µM
[6]
  inhibition (INH): Not Active
[7]
  inhibition (INH): Not Active
[8]
  TDI: Not Active
[9]
  Tmax: 34.8 min
[10]
  efflux ratio: 0.81
[11]
  Cmax: 140 µM
[12]
  AUC(0-t) at 8 h: 399 µM·h
[13]
  inhibition (INH): Not Active
[14]
  inhibition at 0.1 µM: 80%
[15]
  AUC at 168 h: 7.16 µM·h
